Experimental data published in ChEMBL document CHEMBL4138185, “Investigation of the Physical and Bioactive Properties of Bromo- and Iodo-Containing Sponge-Derived Compounds Possessing an Oxyphenylethanamine Core” (J Nat Prod, 2017).

Key:
Assay type in all cases: organism-based
Settings in all cases: in vivo
[1] = system: Yersinia pseudotuberculosis; experiment: Growth inhibition of Yersinia pseudotuberculosis harboring pYV deletion mutant at 60 uM measured at 30 mins interval for 8 hrs
Procedure, shortened: (§1)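 Y. pseudotuberculosis strain lacking the T3SS-encoding virulence plasmid pYV (pYV−), grown in low-calcium media at 37 °C with test agent at 60 μM, kanamycin at 50 μg/mL, or DMSO. Growth followed by absorbance at 600 nm over 8 h.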

[2] = system: Yersinia pseudotuberculosis; experiment: Toxicity against Yersinia pseudotuberculosis harboring pYV deletion mutant at 60 uM measured after 8 hrs by MTT assay
Procedure, shortened: (§2)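 pYV− Y. pseudotuberculosis cultured in low-calcium media at 37 °C with test agent at 60 μM, kanamycin at 50 μg/mL, or DMSO. MTT added after 8 h of incubation; formazan absorbance at 570 nm taken as bacterial metabolic activity.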

[3] = system: Yersinia pseudotuberculosis; experiment: Growth inhibition of Yersinia pseudotuberculosis harboring pYV deletion mutant at 50 ug/ml measured at 30 mins interval for 8 hrs; procedure, shortened: as §1
[4] = system: Yersinia pseudotuberculosis; experiment: Toxicity against Yersinia pseudotuberculosis harboring pYV deletion mutant at 50 ug/ml measured after 8 hrs by MTT assay; procedure, shortened: as §2

Structure (SMILES)	growth inhibition (GI) [1]	Activity [2]	growth inhibition (GI) [3]	Activity [4]
CCC(=O)N(C)CCc1cc(Br)c(OCCCNC(=O)Cc2ccc(O)cc2)c(Br)c1	Non-Toxic	Non-Toxic		
CCC(=O)N(C)CCc1ccc(OCCCNC(=O)Cc2ccc(O)cc2)c(Br)c1	Non-Toxic	Non-Toxic		
COc1c(Br)cc(CC(O)C(=O)NCCc2ccc(O)c(Br)c2)cc1Br (stereo unspecified)	Non-Toxic	Non-Toxic		
CCC(=O)N(C)CCc1ccc(OCCCN(C)C(=O)Cc2ccc(O)cc2)c(Br)c1	Non-Toxic	Non-Toxic		
COc1c(Br)cc(CC(O)C(=O)NCCc2ccc(O)c(I)c2)cc1Br (stereo unspecified)	Non-Toxic	Non-Toxic		
CCC(=O)N(C)CCc1cc(Br)c(OCCCNC(=O)Cc2ccc(O)cc2)c(I)c1	Non-Toxic	Non-Toxic		
CCC(=O)N(C)CCc1ccc(OCCCNC(=O)Cc2ccc(O)cc2)c(I)c1	Non-Toxic	Non-Toxic		
NC[C@H]1O[C@H](O[C@H]2[C@H](O)[C@@H](O[C@H]3O[C@H](CO)[C@@H](O)[C@H](N)[C@H]3O)[C@H](N)C[C@@H]2N)[C@H](O)[C@@H](O)[C@@H]1O [KANAMYCIN]			Non-Toxic	Non-Toxic
